Reference: ChEMBL document CHEMBL4765453, “Phenanthrolinic analogs of quinolones show antibacterial activity against M. tuberculosis” (Eur J Med Chem, 2020)
≈ marks a conversion by molar mass, not a printed value.

What was measured:
Type in all cases: functional
Details in all cases: time 7 day
[1] = test system: Mycobacterium tuberculosis; test: Antitubercular activity against FQ resistant Mycobacterium tuberculosis H37Rv harboring gyrA Ser-91-Pro mutant measured after 7 days by resazurin microtiter assay
Outline: (§1)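 Resazurin microtiter assay with two-fold drug dilutions in complete 7H9 broth. Exponential-phase cells are diluted to a final OD600 of 0.005 in 7H9 without Tween. Incubation is 7 days at 37°C, then 0.01% resazurin is added and plates are held 24 h more. MIC is the lowest concentration preventing the blue-to-pink change. Each MIC is determined three times in duplicate experiments.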

[2] = test system: Mycobacterium tuberculosis; test: Antitubercular activity against FQ resistant Mycobacterium tuberculosis H37Rv harboring gyrA Asp-94-Gly mutant measured after 7 days by resazurin microtiter assay; outline: as §1
[3] = test system: Mycobacterium tuberculosis; test: Antitubercular activity against FQ resistant Mycobacterium tuberculosis H37Rv harboring gyrA Asp-94-Gly/gyrB Asp-500-Asn mutant measured after 7 days by resazurin microtiter assay; outline: as §1
[4] = test system: Mycobacterium tuberculosis; test: Antitubercular activity against FQ resistant Mycobacterium tuberculosis H37Rv harboring gyrA Ala-90-Val mutant measured after 7 days by resazurin microtiter assay; outline: as §1
[5] = test system: Mycobacterium tuberculosis; test: Antitubercular activity against FQ resistant Mycobacterium tuberculosis H37Rv harboring gyrA Gly-88-Cys mutant measured after 7 days by resazurin microtiter assay; outline: as §1
[6] = test system: Mycobacterium tuberculosis; test: Antitubercular activity against FQ resistant Mycobacterium tuberculosis H37Rv harboring gyrA Ala-90-Val/gyrB Glu-540-Val mutant measured after 7 days by resazurin microtiter assay; outline: as §1

SMILES | MIC90 [1] [µM] | MIC90 [2] [µM] | MIC90 [3] [µM] | MIC90 [4] [µM] | MIC90 [5] [µM] | MIC90 [6] [µM]
Cn1cc(C(=O)O)c(=O)c2cc([N+](=O)[O-])c3cccnc3c21 | 5.28 (≈ 1.58 µg/mL) | 2.64 (≈ 0.79 µg/mL) | 5.28 (≈ 1.58 µg/mL) | 5.28 (≈ 1.58 µg/mL) | 2.64 (≈ 0.79 µg/mL) | 5.28 (≈ 1.58 µg/mL)
CCOC(=O)c1cn(C)c2c(cc([N+](=O)[O-])c3cccnc32)c1=O | >50 | 1.21 (≈ 0.396 µg/mL) | >50 | >50 | >50 | >50
CCn1cc(C(=O)O)c(=O)c2cc([N+](=O)[O-])c3cccnc3c21 | 11.68 (≈ 3.66 µg/mL) | 2.99 (≈ 0.937 µg/mL) | 5.84 (≈ 1.83 µg/mL) | 11.68 (≈ 3.66 µg/mL) | 11.68 (≈ 3.66 µg/mL) | 11.68 (≈ 3.66 µg/mL)
CCOC(=O)c1cn(CC)c2c(cc([N+](=O)[O-])c3cccnc32)c1=O | >50 | 4.99 (≈ 1.7 µg/mL) | >50 | >50 | >50 | >50
COc1c(N2C[C@@H]3CCCN[C@@H]3C2)c(F)cc2c(=O)c(C(=O)O)cn(C3CC3)c12 [MOXIFLOXACIN] | 6.16 (≈ 2.47 µg/mL) | 3.08 (≈ 1.24 µg/mL) | 6.16 (≈ 2.47 µg/mL) | 3.08 (≈ 1.24 µg/mL) | 6.16 (≈ 2.47 µg/mL) | 6.16 (≈ 2.47 µg/mL)
CCn1cc(C(=O)O)c(=O)c2ccc(C)nc21 [NALIDIXIC ACID] | >50 | >50 | >50 | >50 | >50 | >50
CC1COc2c(N3CCN(C)CC3)c(F)cc3c(=O)c(C(=O)O)cn1c23 (configuration not stated) [OFLOXACIN] | 27.6 (≈ 9.97 µg/mL) | 13.8 (≈ 4.99 µg/mL) | 27.6 (≈ 9.97 µg/mL) | 13.8 (≈ 4.99 µg/mL) | 27.6 (≈ 9.97 µg/mL) | 27.6 (≈ 9.97 µg/mL)
